Screening data (PubChem)
The list is not random: actives were taken first. Their share in the collection is about 1%.
RAD52 inh: blocks human RAD52 DNA annealing; P43351; recombinant RAD52 DNA annealing, FRET fluorescence; inhibition, % at 18.7 µM; 360,000 compounds, 0.46% hits; AID 651710;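 active = every replicate showing at least 50% inhibition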
CAL PDZ FP-1: inhibitors of human CAL PDZ peptide binding. 330,000 compounds, 0.02% hits. purified CAL PDZ, TMR-peptide fluorescence polarization, 1 h. inhibition, % at 20 µM. Q9HD26;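 active = highest replicate inhibition of at least 40%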;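 also: plate controls were DMSO neutral control wells for no effect and unlabeled competitor peptide control wells for full effect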
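Material – purified CerCALP PDZ construct · Detection – FP readout, S and P plane fluorescence · Measure – percent inhibition from loss of millipolarization · Controls – unlabelled peptide for full inhibition, DMSO wells as neutral · Probe or stimulus – TMR-labelled reporter peptide T*-PRC34 bound in PDZ groove · Times – 1 h at RT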
CAL PDZ FP-2: inhibitors of human CAL PDZ peptide binding; Q9HD26; 300,000 compounds, 0.92% hits; inhibition, % at 24.9 µM; AID 602252; purified CAL PDZ, TMR-peptide fluorescence polarization, 1 h;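 active = mean inhibition of at least 30% with at least half of replicates also reaching 30%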;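 also: 0% = DMSO neutral control and 100% = excess unlabeled competitor peptide PRC23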
RAD54 inh: inhibitors of human RAD54 branch migration. Q92698. RAD54 Holliday junction branch migration, FAM/BHQ fluorescence. inhibition, % at 10.4 µM. 360,000 compounds, 0.14% hits. AID 602329;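 active = mean normalized replicate activity at least 40 and at least half of replicates scoring 40 or more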;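 also: 0% = median of neutral control wells and 100% = median of positive control wells; inhibitors cause a drop in the FAM fluorescence signal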
ERp5 block: inhibitors of human ERp5; Q15084; ERp5 insulin aggregation, absorbance 650 nm, 90 min; inhibition, % at 9.99 µM; 350,000 compounds, 0.05% hits; AID 651711;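 active = mean replicate inhibition above about 25%, with every replicate also reaching it, limit read from the data, passing the limit was not always enough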
PDI inh: inhibitors of human protein disulfide isomerase | P07237 | PDI insulin aggregation turbidity, A650, 90 min | inhibition, % at 10 µM | 350,000 compounds, 0.052% hits | AID 588391;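 active = mean inhibition across replicates of 30% or more, whatever share of single replicates reach that level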
Target sequence (P07237 whole entry, looked up): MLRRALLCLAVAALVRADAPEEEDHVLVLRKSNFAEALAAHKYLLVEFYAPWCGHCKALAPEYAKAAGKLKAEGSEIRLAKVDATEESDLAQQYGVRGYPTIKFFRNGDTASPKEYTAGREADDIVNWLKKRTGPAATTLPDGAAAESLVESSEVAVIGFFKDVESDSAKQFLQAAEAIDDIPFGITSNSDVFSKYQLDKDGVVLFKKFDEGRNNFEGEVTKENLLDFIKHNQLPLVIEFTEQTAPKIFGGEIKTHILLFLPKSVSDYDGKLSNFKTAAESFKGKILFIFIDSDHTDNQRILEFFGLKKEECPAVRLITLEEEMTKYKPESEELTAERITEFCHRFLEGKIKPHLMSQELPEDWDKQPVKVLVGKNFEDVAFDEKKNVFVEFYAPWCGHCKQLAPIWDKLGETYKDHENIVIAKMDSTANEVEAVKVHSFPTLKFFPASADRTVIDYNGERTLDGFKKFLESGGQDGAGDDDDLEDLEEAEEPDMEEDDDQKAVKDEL
Numbers without * were called inactive.

What do the screens show for `CCC/C(=N\NC(=O)CNC(=O)c1ccc(Cl)cc1)c1ccccc1`?
RAD52 inh: -1; CAL PDZ FP-1: -1; CAL PDZ FP-2: 78*; ERp5 block: 1; PDI inh: 6

What do the screens show for `Cc1ccc(CCNC(=O)CCn2c(=O)c3cccn3c3ccc(F)cc32)cc1`?
RAD52 inh: -6; CAL PDZ FP-1: -1; CAL PDZ FP-2: 39*; RAD54 inh: -7; ERp5 block: -4; PDI inh: -8

What do the screens show for `COc1ccc(S(=O)(=O)Nc2ccc3c(c2)C(=O)N([C@H](C)CO)C[C@@H](C)[C@@H](CN(C)C(=O)Nc2c(C)noc2C)OCCCC[C@@H](C)O3)cc1`?
RAD52 inh: -11; RAD54 inh: -1; ERp5 block: -1

Results for CC(C)NC(=O)N(C)C[C@H]1Oc2ccc(NC(=O)Cc3cn(C)c4ccccc34)cc2C(=O)N([C@@H](C)CO)C[C@@H]1C ?
RAD52 inh: 10; RAD54 inh: -4; ERp5 block: 0

How did Cc1ccc(NCCCn2cnc(C(=O)Nc3ccc(C)c(C)c3)n2)cc1C do in these assays?
RAD52 inh: 4; CAL PDZ FP-1: -1; CAL PDZ FP-2: -1; RAD54 inh: -25; ERp5 block: -17; PDI inh: -4

What do the screens show for `COc1ccc(S(=O)(=O)N(C)C[C@@H]2Oc3ccc(NC(=O)Cc4ccccc4)cc3CC(=O)N([C@H](C)CO)C[C@H]2C)cc1`?
RAD52 inh: -8; RAD54 inh: -1; ERp5 block: 2

How did Cc1ccc(S(=O)(=O)N2C[C@@H](O)COC[C@H]3O[C@H](CC(=O)NCC4CCCCC4)CC[C@@H]32)cc1 do in these assays?
RAD52 inh: 82*; RAD54 inh: -2; ERp5 block: 3

What do the screens show for `O=C(CNC1CCCCC1)Nc1ccc([N+](=O)[O-])cc1C(=O)Nc1ccccc1F`?
RAD52 inh: -7; CAL PDZ FP-1: -2; CAL PDZ FP-2: 63*; RAD54 inh: 5; ERp5 block: -4; PDI inh: 1

Results for COn1c(SCc2ccc(C)cc2C)nc2ccccc2c1=O ?
CAL PDZ FP-2: 48*; RAD54 inh: -21; PDI inh: 3

How did O=C(NC1CCCCC1)N1CC(=O)N2[C@@H](CO)[C@@H](c3ccc(-c4cccnc4)cc3)[C@@H]2C1 do in these assays?
RAD52 inh: 61*; ERp5 block: -1

What do the screens show for `NC(=S)Nc1cc(Cl)cc(Cl)c1`?
RAD52 inh: -29; RAD54 inh: 4; ERp5 block: -14; PDI inh: 3

Results for O=C(c1cccc(Cl)c1)N1CCC(C(=O)N2CCN(Cc3ccccc3)CC2)CC1 ?
RAD52 inh: -7; CAL PDZ FP-1: 0; CAL PDZ FP-2: 45*; RAD54 inh: 7; ERp5 block: -6; PDI inh: -4

What do the screens show for `C[C@@H]1CN([C@H](C)CO)C(=O)c2cc(NS(=O)(=O)c3cn(C)cn3)ccc2O[C@@H](C)CCCCO[C@H]1CN(C)S(=O)(=O)c1cccs1`?
RAD52 inh: 4; ERp5 block: 5

How did Cc1nnc(SCC(=O)c2ccc(S(=O)(=O)N3CCOCC3)cc2)n1-c1ccccc1 do in these assays?
CAL PDZ FP-1: 1; CAL PDZ FP-2: 73*; RAD54 inh: -3; PDI inh: 1

What do the screens show for `CCOC(=O)C1CCN(C(=O)/C(=C/c2ccccc2)NC(=O)c2ccccc2)CC1`?
RAD52 inh: -17; CAL PDZ FP-2: 51*; RAD54 inh: 0; ERp5 block: -2; PDI inh: 10

What do the screens show for `CO[C@H]1CN(C)C(=O)c2cc(NC(=O)NC(C)C)ccc2OC[C@H](C)N(CC2CC2)C[C@H]1C`?
RAD52 inh: 28; RAD54 inh: -3; ERp5 block: 1

Results for C[C@@H]1CN([C@@H](C)CO)C(=O)Cc2cc(NC(=O)Cn3cnnn3)ccc2O[C@H]1CN(C)CC1CCCCC1 ?
RAD52 inh: -4; RAD54 inh: -7; ERp5 block: 0

What do the screens show for `C[C@@H]1CN([C@H](C)CO)C(=O)c2cc(/C=C/c3ccccc3)cnc2O[C@H]1CN(C)C(=O)Cc1cccnc1`?
RAD52 inh: -2; RAD54 inh: 0; ERp5 block: 0

What do the screens show for `N=C1/C(=C\c2ccc(-c3ccc(C(=O)O)cc3)o2)C(=O)N=C2SC=C(c3ccccc3)N12`?
RAD52 inh: -30; CAL PDZ FP-1: 12; CAL PDZ FP-2: 78*; RAD54 inh: -3; ERp5 block: 0; PDI inh: 3

What do the screens show for `Cc1sc(NC(=O)CS(=O)(=O)c2ccccc2)c(C#N)c1C`?
RAD52 inh: -13; CAL PDZ FP-1: -3; CAL PDZ FP-2: -7; RAD54 inh: -19; ERp5 block: 0; PDI inh: -1

How did CCCN(CCC)CC(C)(C)NS(=O)(=O)c1ccc(Cl)cc1 do in these assays?
RAD52 inh: -6; CAL PDZ FP-1: -1; CAL PDZ FP-2: 70*; ERp5 block: -7; PDI inh: -3

How did COc1ccc(NC(=S)Nc2ccc(S(N)(=O)=O)cc2)c(OC)c1 do in these assays?
RAD52 inh: -3; CAL PDZ FP-1: -1; CAL PDZ FP-2: 37*; ERp5 block: 2; PDI inh: 0

How did CC(Oc1ccc2c(c1)c1ccnc3c4ccccc4c(=O)n2c13)C(=O)NCCN1CCOCC1 (centres undefined) do in these assays?
CAL PDZ FP-1: -2; CAL PDZ FP-2: -8; RAD54 inh: 89*

What do the screens show for `COc1ccccc1C#Cc1cnc2c(c1)C(=O)N([C@H](C)CO)C[C@H](C)[C@@H](CN(C)C(C)=O)O2`?
RAD52 inh: 3; RAD54 inh: -2; ERp5 block: 2

Results for O=C(C1CCC1)N1CC2(C1)[C@@H](c1ccccc1)[C@@H](CO)N2Cc1ccc(Cl)cc1 ?
RAD52 inh: 67*; ERp5 block: 7

What do the screens show for `O=C(C[C@@H]1CC[C@H](NC(=O)CC2CC2)[C@H](CO)O1)NCc1ccc(Cl)cc1`?
RAD52 inh: 0; RAD54 inh: 2; ERp5 block: 2

What do the screens show for `CC(C)Cc1nc2oc3c(NCC(C)O)ncnc3c2c2c1CCCC2` (centres undefined)?
RAD52 inh: -11; CAL PDZ FP-1: -2; CAL PDZ FP-2: 43*; RAD54 inh: -12; PDI inh: 1

How did COc1ccccc1-c1ccc([C@H]2[C@H](C#N)N(C(=O)C3CC3)[C@H]2CO)cc1 do in these assays?
RAD52 inh: -9; RAD54 inh: 2; ERp5 block: inconclusive
